Source: ChEMBL document CHEMBL3352503, “An investigation of in vitro cytotoxicity and apoptotic potential of aromatic diselenides” (Bioorg Med Chem Lett, 2014)
Calls of active or inactive are those of the source. The rule behind the calls is not given here.

How the values were obtained:
[1] = Cytotoxicity against human HL60 cells after 48 hrs by MTT assay; type: functional, cell-based; details: HL-60, 48 h
Outline: (§1)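 Cells grown at 37°C, 5% CO2 with 10% heat-inactivated FBS, penicillin, streptomycin and L-glutamine: HL-60 (suspension) in RPMI-1640, PC-3 in MEM. Seeded 6000 cells/well, exposed 48 h to a range of concentrations (DMSO vehicle, final below 1%). MTT (2.5 mg/mL) added for 4 h, formazan dissolved in DMSO, OD at 540 nm (ref. 620 nm); growth vs untreated cells.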

[2] = Cytotoxicity against human OVCAR5 cells after 48 hrs by MTT assay; type: functional, cell-based; details: OVCAR-5, 48 h
[3] = Cytotoxicity against human 786-O cells after 48 hrs by MTT assay; type: functional, cell-based; details: 786-0, 48 h
HT-29 = test: Cytotoxicity against human HT-29 cells after 48 hrs by MTT assay; type: functional, cell-based; details: HT-29, 48 h
[4] = Cytotoxicity against human PC3 cells after 48 hrs by MTT assay; type: functional, cell-based; details: PC-3, 48 h; outline: as §1
HL-60 [5] = test: Cytotoxicity against human HL60 cells by MTT assay; type: functional, cell-based; details: TDE = time-dependent effect
Outline: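 Cells grown in RPMI-1640 with 10% heat-inactivated FBS at 37 °C, 5% CO₂, seeded at 6000 cells/well and exposed to test material for 48 hr. DMSO vehicle kept below 1% final. MTT (2.5 mg/mL) added for 4 hr, formazan dissolved in DMSO, OD read at 540 nm (reference 620 nm). Growth calculated as treated vs untreated absorbance.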

HL-60 [6] = test: Induction of apoptosis in human HL60 cells at 10 uM after 24 hrs by propidium iodide staining-based flow cytometry (reference value: 1.49%); type: functional
[7] = Cell cycle arrest in human HL60 cells assessed as accumulation at G1 phase at 10 uM after 24 hrs by propidium iodide staining-based flow cytometry (reference value: 50.80%); type: functional; details: HL-60
[8] = Cell cycle arrest in human HL60 cells assessed as accumulation at G2 phase at 10 uM after 24 hrs by propidium iodide staining-based flow cytometry (reference value: 2.39%); type: functional; details: HL-60
[9] = Cell cycle arrest in human HL60 cells assessed as accumulation at S phase at 10 uM after 24 hrs by propidium iodide staining-based flow cytometry (reference value: 46.82%); type: functional; details: HL-60
HL-60 [10] = test: Induction of apoptosis in human HL60 cells at 20 uM after 24 hrs by propidium iodide staining-based flow cytometry (reference value: 1.49%); type: functional
[11] = Cell cycle arrest in human HL60 cells assessed as accumulation at G1 phase at 20 uM after 24 hrs by propidium iodide staining-based flow cytometry (reference value: 50.80%); type: functional; details: HL-60
[12] = Cell cycle arrest in human HL60 cells assessed as accumulation at G2 phase at 20 uM after 24 hrs by propidium iodide staining-based flow cytometry (reference value: 2.39%); type: functional; details: HL-60
[13] = Cell cycle arrest in human HL60 cells assessed as accumulation at S phase at 20 uM after 24 hrs by propidium iodide staining-based flow cytometry (reference value: 46.82%); type: functional; details: HL-60
HL-60 [14] = test: Induction of apoptosis in human HL60 cells at 30 uM after 24 hrs by propidium iodide staining-based flow cytometry (reference value: 1.49%); type: functional
[15] = Cell cycle arrest in human HL60 cells assessed as accumulation at G1 phase at 30 uM after 24 hrs by propidium iodide staining-based flow cytometry (reference value: 50.80%); type: functional; details: HL-60
[16] = Cell cycle arrest in human HL60 cells assessed as accumulation at G2 phase at 30 uM after 24 hrs by propidium iodide staining-based flow cytometry (reference value: 2.39%); type: functional; details: HL-60
[17] = Cell cycle arrest in human HL60 cells assessed as accumulation at S phase at 30 uM after 24 hrs by propidium iodide staining-based flow cytometry (reference value: 46.82%); type: functional; details: HL-60
HL-60 [18] = test: Induction of apoptosis in human HL60 cells assessed as loss of mitochondrial membrane potential after 24 hrs by Rhodamine-123 staining-based flow cytometric analysis; type: functional, cell-based
HL-60 [19] = test: Induction of apoptosis in human HL60 cells assessed as loss of mitochondrial membrane potential at 10 uM after 24 hrs by Rhodamine-123 staining-based flow cytometric analysis (reference value: 6%); type: functional
HL-60 [20] = test: Induction of apoptosis in human HL60 cells assessed as loss of mitochondrial membrane potential at 20 uM after 24 hrs by Rhodamine-123 staining-based flow cytometric analysis (reference value: 6%); type: functional
HL-60 [21] = test: Induction of apoptosis in human HL60 cells assessed as loss of mitochondrial membrane potential at 30 uM after 24 hrs by Rhodamine-123 staining-based flow cytometric analysis (reference value: 6%); type: functional
HL-60 [22] = test: Induction of apoptosis in human HL60 cells assessed as chromatin condensation at 20 to 30 uM after 24 hrs by fluorescent microscopy; type: functional, cell-based
HL-60 [23] = test: Induction of apoptosis in human HL60 cells assessed as membrane blebbing at 20 to 30 uM after 24 hrs by fluorescent microscopy; type: functional, cell-based
HL-60 [24] = test: Induction of apoptosis in human HL60 cells assessed as nuclear fragmentation at 20 to 30 uM after 24 hrs by fluorescent microscopy; type: functional, cell-based

SMILES | IC50 [1] [µM] | IC50 [2] [µM] | IC50 [3] [µM] | IC50 (HT-29) [µM] | IC50 [4] [µM] | also measured
OCc1ccccc1[Se][Se]c1ccccc1CO | 14 | 16 | 27 | 25 | 28 | –
c1ccc([Se][Se]c2ccccn2)nc1 | 28 | 27 | 29 | 30 | 26 | –
COc1ccc([Se][Se]c2ccc(OC)cc2)cc1 | 12 | 26 | 28 | 24 | 27 | –
Cc1cc(C)cc([Se][Se]c2cc(C)cc(C)c2)c1 | 23 | 34 | 33 | 36 | 30 | –
Oc1ccc([Se][Se]c2ccc(O)cc2)cc1 | 13 | 27 | 33 | 37 | 29 | –
FC(F)(F)c1cc([Se][Se]c2cc(C(F)(F)F)cc(C(F)(F)F)c2)cc(C(F)(F)F)c1 | 8 | 20 | 24 | 21 | 13 | inhibition (HL-60 [5]): tde; Activity (HL-60 [6]): 2.45%; Activity [7]: 49.7%; Activity [8]: 1.93%; Activity [9]: 48.4%; Activity (HL-60 [10]): 5.65%; Activity [11]: 50.8%; Activity [12]: 3.78%; Activity [13]: 45.5%; Activity (HL-60 [14]): 23.94%; Activity [15]: 46.1%; Activity [16]: 0%; Activity [17]: 53.9%; Activity (HL-60 [18]): Dose-dependent effect; Activity (HL-60 [19]): 11%; Activity (HL-60 [20]): 20%; Activity (HL-60 [21]): 58%; Activity (HL-60 [22]): Active; Activity (HL-60 [23]): Active; Activity (HL-60 [24]): Active
c1ccc([Se][Se]c2ccccc2)cc1 | 32 | 38 | 38 | 31 | 42 | –
OCc1ccc([Se][Se]c2ccc(CO)cc2)cc1 | 11 | 24 | 30 | 27 | 26 | –
Oc1ccccc1[Se][Se]c1ccccc1O | 14 | 21 | – | 23 | 25 | –
Cc1cccc(C)c1[Se][Se]c1c(C)cccc1C | 27 | 39 | 40 | 35 | 33 | –
Cc1ccc([Se][Se]c2ccc(C)cc2)cc1 | 33 | 31 | 29 | 37 | 29 | –
c1ccc2c([Se][Se]c3cccc4ccccc34)cccc2c1 | 16 | 25 | 32 | 34 | 40 | –
CCc1ccccc1[Se][Se]c1ccccc1CC | 28 | 38 | 42 | 56 | 43 | –
